# Assay outcomes deposited in PubChem BioAssay by Broad Institute.
# SIRT5 block: sirtuin-5 (human) deacylase inhibition | Q9NXA8 | Purified SirT5, succinyl-peptide AMC, trypsin-coupled fluorescence | inhibition, % at 15 µM | hit rate 1.1% among 330,000 | AID 652115; in the data active means inhibition above about 15%; inconclusive means no clear call, values can overlap the other calls
# E-selectin induc: induces E-selectin expression in human endothelial cells. AID 686992. activation, % at 7.58 µM. hit rate 0.37% among 260,000. HUVEC E-selectin immunofluorescence imaging; normalized: neutral wells 0, TNF-alpha wells 100;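 active means mean E-selectin-positive cell signal at least 10% of the positive control, reached in at least 60% of replicates, without over 20% cell loss; inconclusive means no rule given, readout overlaps actives, possibly toxicity-flagged; inactive means the rest, including those meeting only one limit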
# Target sequence (P16581 whole entry, looked up): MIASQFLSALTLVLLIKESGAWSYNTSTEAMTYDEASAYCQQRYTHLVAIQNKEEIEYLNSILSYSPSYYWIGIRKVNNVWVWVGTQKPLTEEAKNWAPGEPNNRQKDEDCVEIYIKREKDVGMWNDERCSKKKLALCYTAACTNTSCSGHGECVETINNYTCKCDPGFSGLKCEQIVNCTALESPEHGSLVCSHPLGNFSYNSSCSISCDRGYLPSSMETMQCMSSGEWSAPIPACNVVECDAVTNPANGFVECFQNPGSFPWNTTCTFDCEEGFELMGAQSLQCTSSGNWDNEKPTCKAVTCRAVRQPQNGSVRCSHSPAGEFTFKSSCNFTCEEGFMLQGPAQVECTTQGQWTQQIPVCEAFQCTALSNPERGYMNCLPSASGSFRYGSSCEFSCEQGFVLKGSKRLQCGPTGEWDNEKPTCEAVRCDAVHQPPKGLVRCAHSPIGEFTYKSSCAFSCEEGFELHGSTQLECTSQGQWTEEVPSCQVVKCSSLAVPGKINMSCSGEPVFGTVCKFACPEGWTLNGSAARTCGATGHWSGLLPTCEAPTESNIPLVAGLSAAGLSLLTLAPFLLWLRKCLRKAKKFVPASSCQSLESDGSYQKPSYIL
#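 Test system: HUVEC | Signal: Immunofluorescence imaging | Read-out: Percent E-selectin-positive cells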
# DENV2 CPE: DENV2-induced cell death inhibition. DENV2-infected cells, cytopathic effect rescue, plate reader. CPE inhibition, % at 9.99 µM. hit rate 1.7% among 350,000. AID 651640; in the data active means CPE inhibition above about 20%, passing the limit was not always enough; inconclusive means no clear call, values can overlap the other calls; tested in BHK-21 cells;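 further: 0% = median of neutral control wells and 100% = median of positive control wells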
# An asterisk follows results filed as active; ? = inconclusive; . = no result given. Rows were chosen to be rich in hits. Some 2.9% of all compounds tested hit in one or more screens of this group.
SMILES,SIRT5 block,E-selectin induc,DENV2 CPE
CC1(C)CN(c2ccccc2)N(C(=O)c2ccc(F)cc2)C1=O,23.6*,.,.
C[C@H](CO)N1C[C@H](C)[C@H](CN(C)S(=O)(=O)c2ccc(Cl)cc2)Oc2ccc(NC(=O)Nc3ccc4c(c3)OCO4)cc2C1=O,0.3,0.0,29.2*
Cc1ccccc1-c1ccc([C@@H]2[C@@H](CO)N3CCCCN(S(=O)(=O)c4ccc(F)cc4)C[C@H]23)cc1,.,-0.7,.
Cc1noc(C)c1COc1ccccc1C(=O)N1CCN(S(=O)(=O)c2ccc(F)c(F)c2)CC1,-2.5,94.1*,-7.4
COC(=O)c1cc(S(=O)(=O)NCC2CCN(CCc3cccs3)CC2)c[nH]1,-3.2,226.3*,-3.9
C[C@H](CO)N1C[C@H](C)[C@@H](CN(C)C(=O)NC2CCCCC2)Oc2cc(C#Cc3cccc(F)c3)ccc2S1(=O)=O,.,0.5,.
COc1ccc(NC(=O)N2CCCCC2c2cccnc2)cc1 (centres undefined),-2.3,-1.5,-6.5
CNC(=O)C[C@H]1CC[C@H]2[C@@H](COc3ccc(NC(=O)c4ccccc4OC)cc3C(=O)N2C)O1,2.2,0.0,8.7
Clc1nnc(Cl)c2c1ncn2Cc1ccccc1,1.1,-0.1,3.7
C=CCNC(=S)NNC(=O)c1ccc(OCC(C)C)cc1,3.2,.,-4.3
C[C@@H]1CN([C@H](C)CO)C(=O)Cc2cc(NS(=O)(=O)c3ccc(F)cc3)ccc2O[C@H]1CN(C)CC1CCCCC1,23.2*,0.1,-1.6
C[C@H]1CN([C@@H](C)CO)C(=O)Cc2cc(NC(=O)Cn3cnnn3)ccc2O[C@@H]1CN(C)S(=O)(=O)c1ccc(Cl)cc1,-7.4,-0.1,6.8
COc1ccc(CN(C)C[C@H]2OCCCC[C@@H](C)Oc3ccc(NS(=O)(=O)c4cn(C)cn4)cc3C(=O)N([C@H](C)CO)C[C@@H]2C)cc1,-4.6,-0.2,52.5*
Cc1cc(C)c(C(=O)C(C)OC(=O)Cc2n[nH]c(=O)c3ccccc23)cc1C (centres undefined),15.4*,-0.6,1.0
Cc1c(CC(=O)O)c(=O)oc2cc3c(cc12)CCC(C)(C)O3,-37.4,.,3.0
Nc1nc(-c2ccccc2)c(CCCOc2ccc(NC(=O)CBr)cc2)c(=O)[nH]1,-2.8,.,24.4*
CCc1nnc(NC(=O)C2CCN(S(=O)(=O)Cc3ccccc3)CC2)s1,-4.5,.,.
O=C(N=C1SC2CS(=O)(=O)CC2N1c1ccc(F)cc1F)C1CC1 (centres undefined),16.7*,.,20.0
C[C@H](CO)N1C[C@H](C)[C@@H](CN(C)C(=O)NC2CCCCC2)OCCCC[C@H](C)Oc2ccc(NC(=O)Cc3ccccc3)cc2C1=O,-7.2,0.3,-5.4
CCOC(=O)CCc1c(C)c2c(C)nn(-c3ccccc3)c2[nH]c1=O,-2.9,0.1,37.4*
CCCNc1nc(C)cc(-c2cc(C(=O)NC3CCCC3)on2)n1,.,0.0,-15.7
CCCn1c(NC(=O)c2ccccc2Br)nc2ccccc21,-2.9,5.7,-8.4
COc1ccc(S(=O)(=O)N(C)C[C@H]2Oc3ccc(NC(=O)CCCCCC(=O)Nc4ccccc4N)cc3C(=O)N([C@H](C)CO)C[C@@H]2C)cc1,.,0.0,-1.7
C[C@@H]1CCCCO[C@@H](CN(C)S(=O)(=O)c2cccs2)[C@H](C)CN([C@@H](C)CO)C(=O)c2cc(NC(=O)CCC(F)(F)F)ccc2O1,9.0,-0.3,-2.8
C[C@@H]1CN([C@H](C)CO)C(=O)Cc2cc(NC(=O)CCCN(C)C)ccc2O[C@H]1CN(C)C(=O)Nc1ccc2c(c1)OCO2,5.5,.,1.2
SMILES,SIRT5 block,E-selectin induc,DENV2 CPE
CN1CCN(C(=O)C[C@@H]2CC[C@H]3[C@H](COc4ccc(NC(=O)C5CCCC5)cc4C(=O)N3C)O2)CC1,-0.9,0.2,25.3*
C/C=C/c1cnc2c(c1)C(=O)N([C@H](C)CO)C[C@H](C)[C@@H](CN(C)Cc1ccc3c(c1)OCO3)O2,-7.1,2.3,7.4
CC(C)CC#Cc1ccc2c(c1)O[C@H](CN(C)S(=O)(=O)c1cccc(F)c1)[C@H](C)CN([C@@H](C)CO)S2(=O)=O,17.3*,-0.2,3.9
COc1ccc(CN(C)CC(=O)NC(C)c2ccccc2)c(OC)c1 (centres undefined),-4.5,.,-1.8
Cc1sc(NC(=O)c2ccco2)c(C(c2ccccc2)N2CCC(C)CC2)c1C (centres undefined),18.3*,-3.4,-2.8
COc1ccc(/C=C/C(=O)OCC(=O)N2CC(=O)Nc3ccccc32)cc1S(=O)(=O)N1CCOCC1,0.1,0.1,-0.8
CCOC(=O)c1c(NC(C)=O)sc2c1CCN(Cc1ccccc1)C2,-0.3,0.2,6.1
Cc1nccn1CCC(=O)Nc1ccc(Cl)cc1,-4.3,-0.1,5.4
CCOC(=O)C1=CN(Cc2ccc(OC)cc2)C=C(C(=O)OCC)C1c1cccs1,-1.2,.,-3.4
COc1cccc(S(=O)(=O)N2C[C@H](O)COC[C@@H]3O[C@H](CC(=O)N4CCCCC4)CC[C@H]32)c1,0.9,0.0,3.0
C[C@@H]1CN([C@@H](C)CO)C(=O)Cc2cc(NC(=O)Nc3cccc4ccccc34)ccc2O[C@@H]1CN(C)Cc1ccc2c(c1)OCO2,-0.5,.,-9.0
Cc1ccc(NC(=O)C(C)OC(=O)Cc2c[nH]c3ccccc23)cc1 (centres undefined),-2.7,.,5.7
CCc1cccc(-n2c(C)cc(O)cc2=O)c1,.,0.6,61.2*
S=C(NCCCN1CCOCC1)Nc1cccc(-c2nnc3n2CCCCC3)c1,15.6*,1.1,2.1
C/C=C/c1ccc(C2[C@@H]3CN(C(=O)Nc4ccc(F)cc4)C[C@H]2N3)cc1 (some centres undefined),-3.0,0.2,12.7
CC(=O)c1cccc(NC(=O)c2cnccn2)c1,-2.1,.,?
CNCCC(Oc1ccccc1OC)c1ccccc1 (centres undefined),21.8*,0.2,-4.2
CC1CN(/C(=N\S(=O)(=O)c2ccccc2)c2ccccc2)CC(C)O1 (centres undefined),-5.1,0.0,.
C[C@@H]1CCCCO[C@H](CN(C)Cc2ccc3c(c2)OCO3)[C@@H](C)CN([C@@H](C)CO)C(=O)c2cc(NS(=O)(=O)c3cccs3)ccc2O1,6.9,-0.3,-2.7
CCC(=O)N1C[C@H](C)[C@H](OC)CN(C)C(=O)c2cc(NC(=O)NC3CCCC3)ccc2OC[C@H]1C,-0.5,0.9,4.4
Cc1ccc(S(=O)(=O)Nc2ccc3c(c2)C(=O)N([C@H](C)CO)C[C@H](C)[C@H](CN(C)C(=O)NC(C)C)O3)cc1,.,-0.1,-2.7
COc1ccc(S(=O)(=O)Nc2ccc3c(c2)C(=O)N([C@@H](C)CO)C[C@@H](C)[C@@H](CN(C)C(=O)Nc2cccc4ccccc24)O3)cc1,3.2,53.0*,-2.5
CN(C(=O)COC(=O)c1ccc([N+](=O)[O-])cc1)c1ccccc1,-1.1,.,-3.3
COc1ccc(NC(=O)Nc2ccc3c(c2)C(=O)N([C@H](C)CO)C[C@@H](C)[C@H](CN(C)S(=O)(=O)c2c(C)noc2C)OCCCC[C@@H](C)O3)cc1,.,0.1,1.0
COc1ccc2c3c(n(C)c2c1)[C@@H](CO)N(C(=O)c1cnccn1)CC31CCN(C(=O)c2ccncc2)CC1,-1.1,-0.2,8.3
Cc1ccc(S(=O)(=O)N(C)C[C@H]2Oc3ccc(N(C)C)cc3C(=O)N([C@H](C)CO)C[C@H]2C)cc1,0.7,-13.0,-6.8
COCC(=O)N1[C@@H](CO)[C@@H](c2ccccc2)C12CN(C(=O)c1cccc(F)c1)C2,-1.1,0.0,28.9*
COc1ccc(S(=O)(=O)Nc2ccc3c(c2)C(=O)N([C@H](C)CO)C[C@@H](C)[C@@H](CN(C)S(=O)(=O)c2cn(C)cn2)OCCCC[C@H](C)O3)cc1,-2.6,1.7,53.2*
COc1ccc(CN(C)C[C@@H]2Oc3ccc(NC(=O)NC4CCCCC4)cc3CC(=O)N([C@H](C)CO)C[C@@H]2C)cc1,15.2*,1.2,0.4
CC1(C)COC(c2cccc([N+](=O)[O-])c2)OC1,-2.4,2.1,-9.4
